Assays:
Calu-6 = assay: Antiproliferative activity against human Calu-6 cells assessed as inhibition of cell viability incubated for 3 to 5 days by Celltiter-Glo luminescent assay; type: functional, cell-based
[1] = target: Inhibitor of nuclear factor kappa-B kinase subunit epsilon (Homo sapiens, UniProt Q14164); assay: Inhibition of IKKE (unknown origin)
MAO-A = MAO-A (Homo sapiens, UniProt P21397); assay: Inhibition of MAO-A (unknown origin) at 10 uM by radioligand binding assay relative to control
MAO-A, sequence (P21397 whole entry): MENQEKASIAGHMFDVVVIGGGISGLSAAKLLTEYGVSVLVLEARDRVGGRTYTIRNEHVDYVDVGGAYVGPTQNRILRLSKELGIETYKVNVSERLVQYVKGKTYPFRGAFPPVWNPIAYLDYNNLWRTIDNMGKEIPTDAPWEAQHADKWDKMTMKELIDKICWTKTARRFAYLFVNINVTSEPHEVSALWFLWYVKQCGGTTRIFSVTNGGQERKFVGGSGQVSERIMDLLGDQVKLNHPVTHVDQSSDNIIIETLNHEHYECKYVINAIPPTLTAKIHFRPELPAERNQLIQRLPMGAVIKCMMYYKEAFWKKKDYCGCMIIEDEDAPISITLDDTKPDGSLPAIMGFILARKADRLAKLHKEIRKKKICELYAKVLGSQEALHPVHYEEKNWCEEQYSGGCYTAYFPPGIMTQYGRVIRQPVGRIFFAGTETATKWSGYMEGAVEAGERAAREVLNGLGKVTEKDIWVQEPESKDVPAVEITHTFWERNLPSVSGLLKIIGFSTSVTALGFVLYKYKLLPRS

HCC38 = assay: Antiproliferative activity against human HCC38 cells assessed as inhibition of cell viability incubated for 3 to 5 days by Celltiter-Glo luminescent assay; type: functional, cell-based
[2] = AUC in CB17 SCID mouse xenografted with LuCaP-77 CR cell at 100 mg/kg, ip administered for 7 days; type: ADME, organism-based; conditions: in vivo, time 7 day
NCI-H1693 = assay: Antiproliferative activity against human NCI-H1693 cells assessed as inhibition of cell viability incubated for 3 to 5 days by Celltiter-Glo luminescent assay; type: functional, cell-based
NCI-H23 = assay: Antiproliferative activity against human NCI-H23 cells assessed as inhibition of cell viability incubated for 3 to 5 days by Celltiter-Glo luminescent assay; type: functional, cell-based
Hs 294T = assay: Antiproliferative activity against human Hs294T cells assessed as inhibition of cell viability incubated for 3 to 5 days by Celltiter-Glo luminescent assay; type: functional, cell-based
4T1 = assay: Antiproliferative activity against mouse 4T1 cells assessed as inhibition of cell viability incubated for 3 to 5 days by Celltiter-Glo luminescent assay; type: functional, cell-based
OCI-AML-5 = assay: Antiproliferative activity against human OCI-AML5 cells assessed as inhibition of cell viability incubated for 3 to 5 days by Celltiter-Glo luminescent assay; type: functional, cell-based
Aurora kinase B = Aurora kinase B (Homo sapiens, UniProt Q96GD4); assay: Inhibition of Aurora1 (unknown origin)
SU-DHL10 = assay: Antiproliferative activity against human Su-DHL-10 cells assessed as inhibition of cell viability incubated for 3 to 5 days by Celltiter-Glo luminescent assay; type: functional, cell-based
EOL1 = assay: Antiproliferative activity against human EOL-1 cells assessed as inhibition of cell viability incubated for 3 to 5 days by Celltiter-Glo luminescent assay; type: functional, cell-based
SET-2 = assay: Antiproliferative activity against human SET2 cells assessed as inhibition of cell viability incubated for 3 to 5 days by Celltiter-Glo luminescent assay; type: functional, cell-based
[3] = target: Epithelial discoidin domain-containing receptor 1 (Homo sapiens, UniProt Q08345); assay: Inhibition of DDR1 (unknown origin)
Epithelial discoidin domain-containing receptor 1, sequence (Q08345 whole entry, the tested form may be a part): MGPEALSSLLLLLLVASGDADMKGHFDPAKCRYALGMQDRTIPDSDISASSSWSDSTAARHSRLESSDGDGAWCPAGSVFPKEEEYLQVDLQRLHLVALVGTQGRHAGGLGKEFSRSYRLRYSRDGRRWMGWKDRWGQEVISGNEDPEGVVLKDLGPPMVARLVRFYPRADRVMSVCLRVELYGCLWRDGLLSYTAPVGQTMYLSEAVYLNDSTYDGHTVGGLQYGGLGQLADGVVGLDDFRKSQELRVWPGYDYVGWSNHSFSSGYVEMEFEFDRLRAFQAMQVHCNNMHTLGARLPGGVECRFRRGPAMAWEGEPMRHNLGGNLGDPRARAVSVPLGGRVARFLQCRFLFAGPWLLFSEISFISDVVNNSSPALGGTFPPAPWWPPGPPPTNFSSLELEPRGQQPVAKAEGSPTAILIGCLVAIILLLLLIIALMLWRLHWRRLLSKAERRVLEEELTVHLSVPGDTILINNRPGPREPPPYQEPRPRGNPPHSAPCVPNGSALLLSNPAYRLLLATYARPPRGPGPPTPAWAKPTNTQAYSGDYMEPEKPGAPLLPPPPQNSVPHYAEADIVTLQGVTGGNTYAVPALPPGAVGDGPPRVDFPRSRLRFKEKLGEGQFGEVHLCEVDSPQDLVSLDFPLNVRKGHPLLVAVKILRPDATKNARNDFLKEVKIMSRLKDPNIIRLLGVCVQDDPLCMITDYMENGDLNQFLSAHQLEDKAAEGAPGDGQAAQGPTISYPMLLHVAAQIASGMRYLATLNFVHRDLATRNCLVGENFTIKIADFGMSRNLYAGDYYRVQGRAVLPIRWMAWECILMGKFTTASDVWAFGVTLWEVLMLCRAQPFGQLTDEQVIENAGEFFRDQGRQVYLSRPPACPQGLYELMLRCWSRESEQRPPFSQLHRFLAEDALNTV

NCI-H522 = assay: Antiproliferative activity against human NCI-H522 cells assessed as inhibition of cell viability incubated for 3 to 5 days by Celltiter-Glo luminescent assay; type: functional, cell-based
[4] = target: Serine/threonine-protein kinase TBK1 (Homo sapiens, UniProt Q9UHD2); assay: Inhibition of TBK1 (unknown origin)
[5] = target: Platelet-derived growth factor receptor beta (Homo sapiens, UniProt P09619); assay: Inhibition of PDGFRbeta (unknown origin)
Platelet-derived growth factor receptor beta, sequence (P09619 whole entry): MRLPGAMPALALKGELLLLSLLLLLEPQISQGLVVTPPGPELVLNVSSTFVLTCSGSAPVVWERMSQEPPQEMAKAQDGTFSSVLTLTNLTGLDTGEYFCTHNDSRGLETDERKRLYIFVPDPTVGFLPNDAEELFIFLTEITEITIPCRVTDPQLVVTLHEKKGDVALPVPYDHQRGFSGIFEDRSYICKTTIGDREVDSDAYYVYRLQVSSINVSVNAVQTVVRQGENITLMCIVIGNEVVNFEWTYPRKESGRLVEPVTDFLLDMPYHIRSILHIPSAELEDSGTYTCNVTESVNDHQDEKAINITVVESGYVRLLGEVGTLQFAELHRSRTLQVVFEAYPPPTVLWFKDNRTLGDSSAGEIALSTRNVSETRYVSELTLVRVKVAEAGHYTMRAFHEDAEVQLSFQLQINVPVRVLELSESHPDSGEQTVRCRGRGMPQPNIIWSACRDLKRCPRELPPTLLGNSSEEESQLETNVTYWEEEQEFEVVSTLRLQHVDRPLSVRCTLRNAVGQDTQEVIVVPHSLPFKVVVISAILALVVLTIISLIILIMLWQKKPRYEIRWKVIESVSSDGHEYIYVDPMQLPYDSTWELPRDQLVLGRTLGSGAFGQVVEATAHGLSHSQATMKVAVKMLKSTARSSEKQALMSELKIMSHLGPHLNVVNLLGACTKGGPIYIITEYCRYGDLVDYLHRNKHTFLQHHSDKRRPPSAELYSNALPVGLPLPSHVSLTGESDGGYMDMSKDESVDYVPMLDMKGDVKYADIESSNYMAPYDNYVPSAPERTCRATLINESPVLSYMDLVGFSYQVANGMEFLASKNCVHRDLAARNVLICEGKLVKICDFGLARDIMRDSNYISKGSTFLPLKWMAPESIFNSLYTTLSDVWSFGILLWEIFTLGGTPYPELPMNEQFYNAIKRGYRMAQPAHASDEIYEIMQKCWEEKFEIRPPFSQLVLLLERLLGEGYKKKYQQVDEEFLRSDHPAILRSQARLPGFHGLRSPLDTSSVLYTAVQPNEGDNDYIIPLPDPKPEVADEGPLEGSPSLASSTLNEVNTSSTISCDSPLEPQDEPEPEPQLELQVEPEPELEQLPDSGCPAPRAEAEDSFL

[6] = target: Tyrosine-protein kinase Lck (Homo sapiens, UniProt P06239); assay: Inhibition of Lck (unknown origin)
MM1.S = assay: Antiproliferative activity against human MM1.S cells assessed as inhibition of cell viability incubated for 3 to 5 days by Celltiter-Glo luminescent assay; type: functional, cell-based
[7] = target: Histone acetyltransferase p300 (Homo sapiens, UniProt Q09472)
[8] = target: Calcium/calmodulin-dependent protein kinase type 1D (Homo sapiens, UniProt Q8IU85); assay: Inhibition of CAMK1D (unknown origin)
U-937 = assay: Antiproliferative activity against human U937 cells assessed as inhibition of cell viability incubated for 3 to 5 days by Celltiter-Glo luminescent assay; type: functional, cell-based
NCI-H596 = assay: Antiproliferative activity against human NCI-H596 cells assessed as inhibition of cell viability incubated for 3 to 5 days by Celltiter-Glo luminescent assay; type: functional, cell-based
NCI-H1417 = assay: Antiproliferative activity against human NCI-H1417 cells assessed as inhibition of cell viability incubated for 3 to 5 days by Celltiter-Glo luminescent assay; type: functional, cell-based
[9] = target: Proto-oncogene tyrosine-protein kinase receptor Ret (Homo sapiens, UniProt P07949); assay: Inhibition of Ret (unknown origin)
Proto-oncogene tyrosine-protein kinase receptor Ret, sequence (P07949 whole entry): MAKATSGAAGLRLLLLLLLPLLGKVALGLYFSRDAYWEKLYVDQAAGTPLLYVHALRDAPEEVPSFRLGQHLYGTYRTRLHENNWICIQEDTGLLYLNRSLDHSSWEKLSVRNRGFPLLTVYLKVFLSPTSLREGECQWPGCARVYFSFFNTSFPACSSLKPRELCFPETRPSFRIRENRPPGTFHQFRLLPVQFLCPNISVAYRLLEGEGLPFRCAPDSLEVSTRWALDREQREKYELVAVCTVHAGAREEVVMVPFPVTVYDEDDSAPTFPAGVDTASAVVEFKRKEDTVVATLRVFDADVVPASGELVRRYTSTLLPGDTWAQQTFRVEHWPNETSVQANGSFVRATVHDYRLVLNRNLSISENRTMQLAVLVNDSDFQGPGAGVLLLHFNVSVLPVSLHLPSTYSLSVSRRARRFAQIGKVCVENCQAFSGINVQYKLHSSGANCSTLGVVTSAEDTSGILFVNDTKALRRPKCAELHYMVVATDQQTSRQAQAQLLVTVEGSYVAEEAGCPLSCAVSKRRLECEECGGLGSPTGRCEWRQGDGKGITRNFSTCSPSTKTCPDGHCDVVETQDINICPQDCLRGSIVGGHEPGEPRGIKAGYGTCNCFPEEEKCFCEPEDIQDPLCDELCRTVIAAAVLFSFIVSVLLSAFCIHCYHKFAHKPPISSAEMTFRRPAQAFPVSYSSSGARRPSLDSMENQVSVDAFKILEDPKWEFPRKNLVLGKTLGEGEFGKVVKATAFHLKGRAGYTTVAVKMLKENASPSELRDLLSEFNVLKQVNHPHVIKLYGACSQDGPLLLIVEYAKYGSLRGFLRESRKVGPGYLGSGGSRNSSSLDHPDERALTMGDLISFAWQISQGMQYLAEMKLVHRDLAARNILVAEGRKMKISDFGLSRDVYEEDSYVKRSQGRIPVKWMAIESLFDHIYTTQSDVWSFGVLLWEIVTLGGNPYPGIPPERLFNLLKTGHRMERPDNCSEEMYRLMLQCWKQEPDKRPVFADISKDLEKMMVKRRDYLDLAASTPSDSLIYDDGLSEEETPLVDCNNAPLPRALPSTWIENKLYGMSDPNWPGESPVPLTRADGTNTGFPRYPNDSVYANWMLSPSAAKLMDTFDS

NCI-H1836 = assay: Antiproliferative activity against human NCI-H1836 cells assessed as inhibition of cell viability incubated for 3 to 5 days by Celltiter-Glo luminescent assay; type: functional, cell-based
[10] = target: CREB-binding protein/Histone acetyltransferase p300 (Homo sapiens, UniProt Q09472+Q92793); assay: Inhibition of p300/CBP in human 22Rv1 cells assessed as reduction in H3K18Ac level incubated for 1 hr by Hoechst 33342 staining based high content microscopy analysis; type: cell-based
Method in brief: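 Cells received an 8-point half-log dilution series from 10 µM. They were then fixed in 10% formaldehyde (10 min, RT), permeabilised with 0.1% Triton X-100 and blocked with 1% BSA for 1 h. Primary antibodies were applied overnight at 4 °C, followed by Alexa488 anti-rabbit, Alexa555 anti-mouse and Hoechst 33342 for 1 h. Fifteen fields per well were imaged and average mean intensity taken. EC50 came from a sigmoidal fit.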

NCI-H441 = assay: Antiproliferative activity against human NCI-H441 cells assessed as inhibition of cell viability incubated for 3 to 5 days by Celltiter-Glo luminescent assay; type: functional, cell-based
[11] = target: Vascular endothelial growth factor receptor 2 (Homo sapiens, UniProt P35968); assay: Inhibition of Kdr (unknown origin)
Vascular endothelial growth factor receptor 2, sequence (P35968 whole entry): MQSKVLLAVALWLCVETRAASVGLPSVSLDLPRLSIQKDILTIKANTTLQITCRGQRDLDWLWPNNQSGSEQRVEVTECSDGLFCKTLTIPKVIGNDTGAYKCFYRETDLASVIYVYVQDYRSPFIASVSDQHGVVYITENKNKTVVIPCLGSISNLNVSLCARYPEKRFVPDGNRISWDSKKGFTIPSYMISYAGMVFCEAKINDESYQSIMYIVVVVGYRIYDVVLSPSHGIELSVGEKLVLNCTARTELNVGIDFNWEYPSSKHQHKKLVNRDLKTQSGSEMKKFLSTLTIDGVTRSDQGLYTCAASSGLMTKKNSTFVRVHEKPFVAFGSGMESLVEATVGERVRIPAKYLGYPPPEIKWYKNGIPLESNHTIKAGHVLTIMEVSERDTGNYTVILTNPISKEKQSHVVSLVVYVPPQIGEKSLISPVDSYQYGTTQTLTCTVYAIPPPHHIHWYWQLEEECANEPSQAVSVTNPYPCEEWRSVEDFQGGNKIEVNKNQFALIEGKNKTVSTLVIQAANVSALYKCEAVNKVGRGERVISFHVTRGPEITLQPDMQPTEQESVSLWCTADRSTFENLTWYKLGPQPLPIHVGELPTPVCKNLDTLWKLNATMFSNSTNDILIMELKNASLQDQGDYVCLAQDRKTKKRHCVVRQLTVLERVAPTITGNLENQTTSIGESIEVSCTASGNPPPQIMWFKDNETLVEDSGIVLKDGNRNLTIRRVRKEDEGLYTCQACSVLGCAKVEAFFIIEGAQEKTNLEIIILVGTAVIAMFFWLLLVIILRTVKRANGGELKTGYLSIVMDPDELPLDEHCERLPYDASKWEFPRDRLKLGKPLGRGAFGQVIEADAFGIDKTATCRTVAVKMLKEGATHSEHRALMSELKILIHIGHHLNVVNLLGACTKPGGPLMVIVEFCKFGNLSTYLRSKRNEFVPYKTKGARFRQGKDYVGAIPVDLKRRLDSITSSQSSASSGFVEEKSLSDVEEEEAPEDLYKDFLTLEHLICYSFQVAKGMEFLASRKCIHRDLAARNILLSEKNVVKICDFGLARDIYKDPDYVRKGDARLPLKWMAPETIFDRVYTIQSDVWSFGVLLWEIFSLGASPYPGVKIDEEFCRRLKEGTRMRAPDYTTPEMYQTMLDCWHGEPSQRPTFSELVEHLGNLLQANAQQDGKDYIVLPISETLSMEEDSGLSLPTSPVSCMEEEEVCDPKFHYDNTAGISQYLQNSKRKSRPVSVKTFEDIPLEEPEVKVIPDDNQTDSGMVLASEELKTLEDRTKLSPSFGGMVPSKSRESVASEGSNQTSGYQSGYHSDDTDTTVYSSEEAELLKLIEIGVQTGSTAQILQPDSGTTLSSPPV

[12] = target: Mitogen-activated protein kinase 14 (Homo sapiens, UniProt Q16539); assay: Inhibition of p38alpha (unknown origin)
[13] = AUC in CB17 SCID mouse xenografted with LuCaP-77 CR cell at 50 mg/kg, ip administered for 7 days; type: ADME, organism-based; conditions: in vivo, time 7 day
BT-20 = assay: Antiproliferative activity against human BT-20 cells assessed as inhibition of cell viability incubated for 3 to 5 days by Celltiter-Glo luminescent assay; type: functional, cell-based
Granta-519 = assay: Antiproliferative activity against human Granta-519 cells assessed as inhibition of cell viability incubated for 3 to 5 days by Celltiter-Glo luminescent assay; type: functional, cell-based
[14] = target: Serine/threonine-protein kinase TAO2 (Homo sapiens, UniProt Q9UL54); assay: Inhibition of TAOK2 (unknown origin)
HT-144 = assay: Antiproliferative activity against human HT-144 cells assessed as inhibition of cell viability incubated for 3 to 5 days by Celltiter-Glo luminescent assay; type: functional, cell-based
[15] = target: Tyrosine-protein kinase ABL1 (Homo sapiens, UniProt P00519); assay: Inhibition of Abl (unknown origin)
RCK8 = assay: Antiproliferative activity against human RCK8 cells assessed as inhibition of cell viability incubated for 3 to 5 days by Celltiter-Glo luminescent assay; type: functional, cell-based
Aurora kinase A = Aurora kinase A (Homo sapiens, UniProt O14965); assay: Inhibition of Aurora2 (unknown origin)
[16] = Half life in CB17 SCID mouse xenografted with LuCaP-77 CR cell at 50 mg/kg, ip administered for 7 days; type: ADME, organism-based; conditions: in vivo, time 7 day

With `CNC(=O)Nc1ccc2c(c1)CC[C@@]21OC(=O)N(CC(=O)N(Cc2ccc(F)cc2)[C@@H](C)C(F)(F)F)C1=O` [A-485] the EC50 (Calu-6) was 8.57 µM, the IC50 [1] was greater than 10 µM and the inhibition at 10 µM (MAO-A) was 28%. It also gave an EC50 (HCC38) greater than 10 µM, an AUC at 168 h [2] of 417 µg·h/mL and an EC50 (NCI-H1693) of 2.37 µM. The EC50 (NCI-H23) was 1.79 µM, the EC50 (Hs 294T) was 9 µM and the EC50 (4T1) was greater than 10 µM. It also gave an EC50 (OCI-AML-5) of 4.86 µM, an IC50 (Aurora kinase B) greater than 10 µM and an EC50 (SU-DHL10) of 0.92 µM. It also gave an EC50 (EOL1) greater than 10 µM, an EC50 (SET-2) of 2.01 µM and an IC50 [3] greater than 10 µM. For the same molecule, the EC50 (NCI-H522) was 3.52 µM, the IC50 [4] was greater than 10 µM and the IC50 [5] was greater than 10 µM. It also gave an IC50 [6] greater than 10 µM, an EC50 (MM1.S) of 0.18 µM and a ΔTm [7] of 5.8 °C. The IC50 [8] was greater than 10 µM, the EC50 (U-937) was greater than 10 µM and the EC50 (NCI-H596) was greater than 10 µM. For the same molecule, the EC50 (NCI-H1417) was greater than 10 µM, the IC50 [9] was greater than 10 µM and the EC50 (NCI-H1836) was greater than 10 µM. It also gave an INH [10] of 2.39 µM, an EC50 (NCI-H441) greater than 10 µM and an IC50 [11] greater than 10 µM. It also gave an IC50 [12] greater than 10 µM, an AUC at 168 h [13] of 91.2 µg·h/mL and an EC50 (BT-20) of 0.34 µM. For the same molecule, the EC50 (Granta-519) was 3.28 µM, the IC50 [14] was greater than 10 µM and the EC50 (HT-144) was 3.08 µM. The IC50 [15] was greater than 10 µM, the EC50 (RCK8) was 0.59 µM and the IC50 (Aurora kinase A) was greater than 10 µM. It also gave a half-life [16] of 1.9 h.

Reference: ChEMBL document CHEMBL5649168, “Discovery of a selective catalytic p300/CBP inhibitor that targets lineage-specific tumours” (Nature, 2017)
